Key:
Rattus norvegicus [1] = test: Antiallergic activity in rat assessed as inhibition of egg albumin-induced passive cutaneous anaphylaxis at 25 mg/kg, po treated for 15 mins followed by egg albumin-challenge measured after 30 mins relative to control; assay type: functional
Summary of the method: (§1)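 Oral PCA in rats: intradermal antiserum at four back sites (dose giving ~12×12 mm wheal), compound po 48 h later, 15 min before iv challenge with 0.5 mL saline containing 5 mg Evans blue plus 5 mg egg albumin; skin bluing read 30 min after challenge on two axes per wheal; six rats per dose versus ≥6 vehicle controls; percent inhibition from mean wheal size, one-sided t test.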

Rattus norvegicus [2] = test: Antiallergic activity in rat assessed as inhibition of egg albumin-induced passive cutaneous anaphylaxis at 3.4 mg/kg, iv treated for 30 secs followed by egg albumin-challenge measured after 30 mins relative to control; assay type: functional; settings: 0.5 h
[3] = Antiallergic activity in passively sensitized rhesus monkey lungs assessed as inhibition of antigen-induced histamine release at 5 x 10^-6 M by fluorometric analysis relative to control; assay type: functional, Macaca mulatta, Lung
Summary of the method: (§2)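 Passively sensitized fragmented lung from a young adult male rhesus monkey, challenged with IgE-antihuman IgE; histamine release measured fluorometrically and SRS-A estimated by guinea pig ileum bioassay; inhibition relative to control; replicates given as number of separate lung preparations.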

[4] = Antiallergic activity in passively sensitized rhesus monkey lungs assessed as inhibition of antigen-induced histamine release at 5 x 10^-5 M by fluorometric analysis relative to control; assay type: functional, Macaca mulatta, Lung; summary of the method: as §2
Lung [5] = test: Antiallergic activity in passively sensitized albino rat lungs assessed as inhibition of antigen-induced histamine release at 1 x 10^-6 M by fluorometric analysis relative to control; assay type: functional
Summary of the method: (§3)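 Fragmented lung from adult male Charles River albino rats, passively sensitized, then antigen-challenged with compound present; released histamine measured fluorometrically; inhibition reported relative to control, with replicate count given as number of separate lung preparations.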

Lung [6] = test: Antiallergic activity in passively sensitized albino rat lungs assessed as inhibition of antigen-induced histamine release at 1 x 10^-9 M by fluorometric analysis relative to control; assay type: functional; summary of the method: as §3
Rattus norvegicus [7] = test: Antiallergic activity in rat assessed as inhibition of egg albumin-induced passive cutaneous anaphylaxis at 0.2 mg/kg, iv treated for 30 secs followed by egg albumin-challenge measured after 30 mins relative to control; assay type: functional; settings: 0.5 h
Lung [8] = test: Antiallergic activity in passively sensitized albino rat lungs assessed as inhibition of antigen-induced histamine release at 1 x 10^-8 M by fluorometric analysis relative to control; assay type: functional; summary of the method: as §3
[9] = Antiallergic activity in passively sensitized rhesus monkey lungs assessed as inhibition of antigen-induced slow reacting substance of anaphylaxis release at 5 x 10^-6 M relative to control; assay type: functional, Macaca mulatta, Lung; summary of the method: as §2
[10] = Antiallergic activity in passively sensitized rhesus monkey lungs assessed as inhibition of antigen-induced slow reacting substance of anaphylaxis release at 1 x 10^-5 M relative to control; assay type: functional, Macaca mulatta, Lung; summary of the method: as §2
Lung [11] = test: Antiallergic activity in passively sensitized albino rat lungs assessed as inhibition of antigen-induced histamine release at 1 x 10^-7 M by fluorometric analysis relative to control; assay type: functional; summary of the method: as §3
Lung [12] = test: Antiallergic activity in passively sensitized albino rat lungs assessed as inhibition of antigen-induced histamine release at 1 x 10^-5 M by fluorometric analysis relative to control; assay type: functional; summary of the method: as §3
[13] = Antiallergic activity in passively sensitized rhesus monkey lungs assessed as inhibition of antigen-induced slow reacting substance of anaphylaxis release at 5 x 10^-5 M relative to control; assay type: functional, Macaca mulatta, Lung; summary of the method: as §2
[14] = Antiallergic activity in passively sensitized rhesus monkey lungs assessed as inhibition of antigen-induced histamine release at 1 x 10^-5 M by fluorometric analysis relative to control; assay type: functional, Macaca mulatta, Lung; summary of the method: as §2
Rattus norvegicus [15] = test: Antiallergic activity in iv dosed rat assessed as inhibition of egg albumin-induced passive cutaneous anaphylaxis treated for 30 secs followed by egg albumin-challenge measured after 30 mins; assay type: functional; settings: 0.5 h, read-out: ID50 (the source's name)
Rattus norvegicus [16] = test: Antiallergic activity in po dosed rat assessed as inhibition of egg albumin-induced passive cutaneous anaphylaxis treated for 15 mins followed by egg albumin-challenge measured after 30 mins; assay type: functional; settings: read-out: ID50 (the source's name); summary of the method: as §1
[17] = Antiallergic activity in passively sensitized rhesus monkey lungs assessed as inhibition of antigen-induced slow reacting substance of anaphylaxis release at 1 x 10^-4 M relative to control; assay type: functional, Macaca mulatta, Lung; summary of the method: as §2
[18] = Antiallergic activity in passively sensitized rhesus monkey lungs assessed as inhibition of antigen-induced histamine release at 1 x 10^-4 M by fluorometric analysis relative to control; assay type: functional, Macaca mulatta, Lung; summary of the method: as §2
Rattus norvegicus [19] = test: Antiallergic activity in rat assessed as inhibition of egg albumin-induced passive cutaneous anaphylaxis at 50 mg/kg, po treated for 15 mins followed by egg albumin-challenge measured after 30 mins relative to control; assay type: functional; summary of the method: as §1
[20] = Antiallergic activity in passively sensitized rhesus monkey lungs assessed as inhibition of antigen-induced slow reacting substance of anaphylaxis release at 1 x 10^-6 M relative to control; assay type: functional, Macaca mulatta, Lung; summary of the method: as §2
[21] = Antiallergic activity in passively sensitized rhesus monkey lungs assessed as inhibition of antigen-induced histamine release at 1 x 10^-6 M by fluorometric analysis relative to control; assay type: functional, Macaca mulatta, Lung; summary of the method: as §2
Rattus norvegicus [22] = test: Ratio of DSCG ID50 to compound ID50 for antiallergic activity in iv dosed rat; assay type: functional
[23] = Antiallergic activity in passively sensitized rhesus monkey lungs assessed as inhibition of antigen-induced slow reacting substance of anaphylaxis release at 5.3 x 10^-5 M relative to control; assay type: functional, Macaca mulatta, Lung; summary of the method: as §2
Lung [24] = test: Antiallergic activity in passively sensitized albino rat lungs assessed as inhibition of antigen-induced histamine release at 5.3 x 10^-5 M by fluorometric analysis relative to control; assay type: functional; summary of the method: as §3
Lung [25] = test: Antiallergic activity in passively sensitized albino rat lungs assessed as inhibition of antigen-induced histamine release at 2.7 x 10^-4 M by fluorometric analysis relative to control; assay type: functional; summary of the method: as §3
[26] = Antiallergic activity in passively sensitized rhesus monkey lungs assessed as inhibition of antigen-induced slow reacting substance of anaphylaxis release at 2.7 x 10^-4 M relative to control; assay type: functional, Macaca mulatta, Lung; summary of the method: as §2
Lung [27] = test: Antiallergic activity in passively sensitized albino rat lungs assessed as inhibition of antigen-induced histamine release at 1.3 x 10^-3 M by fluorometric analysis relative to control; assay type: functional; summary of the method: as §3
[28] = Antiallergic activity in passively sensitized rhesus monkey lungs assessed as inhibition of antigen-induced histamine release at 1.3 x 10^-3 M by fluorometric analysis relative to control; assay type: functional, Macaca mulatta, Lung; summary of the method: as §2
[29] = Antiallergic activity in passively sensitized rhesus monkey lungs assessed as inhibition of antigen-induced histamine release at 5.3 x 10^-5 M by fluorometric analysis relative to control; assay type: functional, Macaca mulatta, Lung; summary of the method: as §2
[30] = Antiallergic activity in passively sensitized rhesus monkey lungs assessed as inhibition of antigen-induced histamine release at 2.7 x 10^-4 M by fluorometric analysis relative to control; assay type: functional, Macaca mulatta, Lung; summary of the method: as §2
[31] = Antiallergic activity in passively sensitized rhesus monkey lungs assessed as inhibition of antigen-induced slow reacting substance of anaphylaxis release at 1.3 x 10^-3 M relative to control; assay type: functional, Macaca mulatta, Lung; summary of the method: as §2

Structure (SMILES): CC(=O)C1=C(O)/C(=C(\C)Nc2ccc(N)c(O)c2)C(=O)OC1=O
- inhibition in vivo at 25 mg/kg (Rattus norvegicus [1]): 40%
- inhibition in vivo at 3.4 mg/kg (Rattus norvegicus [2]): 50%

Structure (SMILES): CC(=O)Nc1cc(N/C(C)=C2\C(=O)OC(=O)C(C(C)=O)=C2O)ccc1O
- inhibition (INH) [3]: -32%
- inhibition (INH) [4]: 25%
- inhibition in vivo at 25 mg/kg (Rattus norvegicus [1]): 50%
- inhibition (INH) (Lung [5]): 76%
- inhibition (INH) (Lung [6]): 43%
- inhibition in vivo at 0.2 mg/kg (Rattus norvegicus [7]): 50%
- inhibition (INH) (Lung [8]): 53%
- inhibition (INH) [9]: -11%
- inhibition (INH) [10]: 5%
- inhibition (INH) (Lung [11]): 88%
- inhibition (INH) (Lung [12]): 86%
- inhibition (INH) [13]: 33%
- inhibition (INH) [14]: -31%

Structure (SMILES): CC(=O)C1=C(O)/C(=C(\C)Nc2ccc(O)c(NC(=O)C(C)C)c2)C(=O)OC1=O
- inhibition (INH) (Lung [5]): 78%
- ED50 (Rattus norvegicus [15]): 0.2 mg/kg
- inhibition (INH) (Lung [11]): 81%
- ED50 (Rattus norvegicus [16]): 3.3 mg/kg

Structure (SMILES): CC(=O)C1=C(O)/C(=C(\C)Nc2cc(N)cc(O)c2)C(=O)OC1=O.Cl
- inhibition (INH) [17]: 18%
- ED50 (Rattus norvegicus [15]): 0.5 mg/kg
- inhibition (INH) [10]: 5%
- inhibition (INH) [18]: 24%
- inhibition (INH) [14]: -0.7%
- ED50 (Rattus norvegicus [16]): 8 mg/kg

Structure (SMILES): CCC(=O)Nc1cc(NC(=O)CC)cc(N/C(C)=C2\C(=O)OC(=O)C(C(C)=O)=C2O)c1
- ED50 (Rattus norvegicus [15]): 0.003 mg/kg
- inhibition in vivo at 50 mg/kg (Rattus norvegicus [19]): 14%

Structure (SMILES): CC(=O)C1=C(O)/C(=C(\C)Nc2cc(NC(=O)C(O)CO)cc(NC(=O)C(O)CO)c2)C(=O)OC1=O (stereo not drawn)
- inhibition (INH) [20]: -7%
- inhibition (INH) [21]: -30%
- inhibition (INH) [17]: 7%
- ED50 (Rattus norvegicus [15]): 0.0009 mg/kg
- inhibition (INH) [10]: -0.5%
- Ratio (Rattus norvegicus [22]): 1000
- inhibition (INH) [18]: 7%
- inhibition (INH) [14]: -20%
- ED50 (Rattus norvegicus [16]): 2.9 mg/kg

Structure (SMILES): CC(=O)C1=C(O)/C(=C(\C)Nc2cc(NS(C)(=O)=O)cc(NS(C)(=O)=O)c2)C(=O)OC1=O
- ED50 (Rattus norvegicus [15]): 0.3 mg/kg
- inhibition in vivo at 50 mg/kg (Rattus norvegicus [19]): 9%

Structure (SMILES): O=C([O-])c1cc(=O)c2c(OCC(O)COc3cccc4oc(C(=O)[O-])cc(=O)c34)cccc2o1.[Na+].[Na+] [CROMOLYN SODIUM]
- inhibition (INH) [23]: 24%
- inhibition (INH) (Lung [24]): 32%
- inhibition (INH) (Lung [25]): 47%
- inhibition (INH) [26]: 36%
- inhibition (INH) (Lung [27]): 56%
- ED50 (Rattus norvegicus [15]): 0.9 mg/kg
- inhibition (INH) [28]: 54%
- inhibition (INH) [29]: 11%
- inhibition (INH) [30]: 37%
- inhibition (INH) [31]: 27%
